# Compound activity as filed in PubChem BioAssay.
# This is a sample that favours compounds with a hit; in the whole collection about 4.6% have one here.
# TAAR1 antag: antagonists of human TAAR1; Q96RJ0; CHO RD-HGA16 TAAR1, Fluo-8 calcium fluorescence, antagonist; inhibition, % at 3 µM; actives 1.5% (n = 360,000); AID 624466;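 active = inhibition above a per-plate cutoff, the mean inhibition of test compounds on that plate plus 3 SD, cut at about 49% in these data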;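 also: 0% = DMSO plus EC80 beta-PEA response and 100% = DMSO alone without agonist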
#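 Test system – hTAAR1-expressing CHO RD-HGA16 cells, Gα16-coupled · Also added – β-PEA at EC80 concentration, post-compound challenge · Compound – 3 µM, single point · Incubation – dye loading 75 min at 37 °C, then 30 min room temperature · Measured by – Fluo-8 intracellular calcium dye fluorescence, real-time kinetic reads · Benchmarks – vehicle and agonist controls · Replicates – singlicate, one well per test compound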
# TAAR1 ag: agonists of human TAAR1 | activation, % at 3 µM | AID 624467 | actives 0.99% (n = 360,000) | CHO RD-HGA16 TAAR1, Fluo-8 calcium fluorescence; vehicle wells 0%, saturating PEA agonist 100%;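 active = activation above the mean activation of all test compounds in the run plus 3 SD, cut at about 38% in these data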
#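 Assay system – CHO-derived RD-HGA16 cells with stable Gα16 and human TAAR1 · Compound dosing – one-point dosing at 3 µM (nominal) · Incubation – 17-24 h seeding, 75 min 37 °C dye, 30 min RT · Measured by – kinetic Fluo-8 calcium fluorescence · Control set – DMSO vehicle as 0%, PEA at EC100 as 100% · Repeats – single well for each compound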
# GPR7 antag: human neuropeptides B/W receptor 1 antagonism. actives 1.1% (n = 290,000). inhibition, % at 4.4 µM. AID 1861. GPR7-expressing cells, fluorescence antagonist assay; in the data active = inhibition above about 16%, passing the limit was not always enough;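 also: cells stimulated with the agonist NPW; 0% = agonist with vehicle and 100% = vehicle without agonist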
# OX1R antag-1: blocks the human orexin 1 receptor. actives 0.43% (n = 330,000). CHO/OX1R cells, Fluo-8 calcium fluorescence, orexin A. inhibition, % at 5 µM. AID 434989. O43613;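 active = inhibition above its plate's threshold, mean inhibition of all tested compounds on the plate plus 3 SD, cut at about 37% in these data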;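 also: 0% = orexin A challenge wells and 100% = SB-334867-A antagonist wells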
# Target sequence (O43613 whole entry, looked up): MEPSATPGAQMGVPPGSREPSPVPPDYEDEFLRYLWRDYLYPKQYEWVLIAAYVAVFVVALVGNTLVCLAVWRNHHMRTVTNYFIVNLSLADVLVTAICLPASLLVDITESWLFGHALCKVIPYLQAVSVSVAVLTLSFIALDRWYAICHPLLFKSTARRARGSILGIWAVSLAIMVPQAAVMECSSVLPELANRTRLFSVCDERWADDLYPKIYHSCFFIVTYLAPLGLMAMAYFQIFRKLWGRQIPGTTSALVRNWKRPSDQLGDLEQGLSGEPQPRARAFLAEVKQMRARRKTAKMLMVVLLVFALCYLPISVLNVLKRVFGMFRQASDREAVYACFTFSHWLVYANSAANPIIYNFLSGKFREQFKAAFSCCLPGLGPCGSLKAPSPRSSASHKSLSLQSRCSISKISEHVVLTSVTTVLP
# CHO parental Ca: counter-screen: ATP calcium response change in parental CHO cells; parental CHO-K1, ATP-induced calcium, Fluo-8 fluorescence; AID 463079; actives 0.63% (n = 330,000); inhibition, % at 5.6 µM;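 active = inhibition above that plate's mean sample inhibition plus 3 SD, cut at about 26% in these data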;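 also: 0% = ATP-challenged DMSO wells and 100% = DMSO wells without ATP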
#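 material = parental CHO cells | also added = ATP as calcium-mobilizing challenge | dosing = single point at 5.6 µM | detection = intracellular calcium via Fluo-8 no-wash fluorescent dye | read-out = % inhibition | benchmarks = low control ATP plus DMSO, high control DMSO only | repeats = one well per compound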
# OX1R antag-2: blocks the human orexin 1 receptor; O43613; OX1R-expressing cells, FRET antagonist read-out; inhibition, % at 6.6 µM; actives 1.8% (n = 330,000); AID 485270; in the data active = inhibition mostly above about 38%, no sharp cut-off; inactive = mostly below about 40%;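 also: 0% = agonist challenge alone and 100% = reference antagonist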
# Numbers without * were called inactive; x = no result given.
SMILES,TAAR1 antag,TAAR1 ag,GPR7 antag,OX1R antag-1,CHO parental Ca,OX1R antag-2
CCNS(=O)(=O)c1ccc(CCC(N)=O)cc1,-6,7,19*,0,-7,8
Cc1ccc(N(CCCCN2C(=O)c3ccccc3C2=O)C(=O)c2cccs2)cc1,49*,8,-10,-24,-17,10
Cc1cc(C)c(C)c(S(=O)(=O)N2CCCN(C)CC2)c1C,-10,3,-9,-11,-3,9
Cc1ccc(CN2CCCN(Cc3ccc(F)cc3Cl)S2(=O)=O)cc1,3,2,0,-5,47*,-2
CCCn1c(CN2CCN(c3cccc(Cl)c3)CC2)nc2c1c(=O)n(C)c(=O)n2C,2,2,-3,-25,33*,21
Cc1cc(C)cc(NC(=O)CSc2ccc(-c3cccs3)nn2)c1,-10,-1,3,8,-26,62*
O=c1c2[nH]c3ccccc3c2ncn1Cc1ccco1,5,11,3,-9,-6,0
O=C(CCCN1C(=O)/C(=C\c2cccs2)SC1=S)Nc1ccccc1O,38,3,x,x,x,x
CCN(CC)c1ccc(N2C(=O)C3CCCCC3C2=O)cc1[N+](=O)[O-] (centres undefined),10,11,5,-22,-12,46
c1ccc(CNc2nc(-c3ccccc3)nc3ccccc23)cc1,1,0,-22,-29,-11,29
COc1cc(NC(=O)C2(C)CCCN2C)cc(OC)c1OC (centres undefined),-12,1,x,x,x,x
c1ccc(C(c2ccccc2)N2CCN(c3nc4ccccc4n4cnnc34)CC2)cc1,5,4,2,-12,0,1
CN(C)CCN(CC1CCCN(Cc2ccccc2F)C1)C(=O)c1ccc(Cl)cc1 (centres undefined),-27,6,-4,-26,-17,14
Cc1nc2sc3c(=O)[nH]nnc3c2c(C)c1Br,-15,2,8,-7,-9,-1
O=C(CCNC(=O)c1ccccc1)NNC(=O)c1ccc(F)cc1,-12,7,x,5,10,7
CC(C)(C)[C@H]1COC(=O)[C@H](NC(=O)OCC2c3ccccc3-c3ccccc32)C/C=C\C[C@@H](CC(=O)N(CCO)Cc2ccccc2)C(=O)N1,51*,19,x,-28,-13,1
N#C/C(=C\Nc1ccc2c(c1)OCCO2)C(=O)NCc1ccco1,0,-2,-8,-12,-12,8
O=C(CN1C2CCCC1CC(NC(=O)c1ccco1)C2)Nc1ccccc1C(F)(F)F (centres undefined),5,4,-2,-3,-4,51*
O=C(Nc1nccs1)c1ccc2ccccc2c1,13,11,-5,-25,-26,7
COc1ccc(S(=O)(=O)N2CCCCC2)cc1NC(=O)CNc1ccc(F)cc1C,12,1,x,-26,-19,4
COc1c(C)cccc1C(=O)Nc1ccc(N2CCN(C(=O)c3ccccc3C)CC2)cc1,55*,11,16,-22,-24,6
O=S(=O)(c1ccc(F)cc1F)N1CCCN(c2ccc(C(F)(F)F)cn2)CC1,-27,0,-6,-14,-32,0
Cc1ccc(C(C(=O)NC2CCCCC2)N2CCC3(CC2)OCCO3)cc1 (centres undefined),9,3,12,-21,-3,11
O=C(Nc1nc(-c2ccc(Cl)s2)cs1)c1ccncc1,-30,9,-6,8,-20,44*
Cc1cc(C(=O)COC(=O)c2ccc(N)c([N+](=O)[O-])c2)c(C)n1-c1ccc2c(c1)OCO2,32,0,-3,4,24,47*
SMILES,TAAR1 antag,TAAR1 ag,GPR7 antag,OX1R antag-1,CHO parental Ca,OX1R antag-2
c1ccc2c(c1)ncn2CCCCOc1ccc2c(c1)CCC2,33,7,-3,-7,37*,19
Nc1cc(OC(=O)c2cccs2)nn1S(=O)(=O)c1ccccc1,18,40*,-12,-4,-8,28
NS(=O)(=O)c1ccc(NNC(=O)c2sccc2Cl)cc1,-27,0,-5,-14,-6,3
O=C1C=C(N2CCOCC2)c2ccccc2C1=O,13,5,-9,-13,-3,64*
O=C(/C=C/c1cccc([N+](=O)[O-])c1)Nc1cccc(NC(=O)c2cccs2)c1,58*,11,-14,-1,-13,70*
C=CCNC(=O)COC(=O)c1ccc(Sc2nncn2C)c([N+](=O)[O-])c1,15,-1,1,-23,5,73*
CCCc1c(-c2ccc(OC)cc2)ncn1CCc1ccccc1OC,27,15,x,x,x,x
CCc1nc(CNC(=O)C2CCC(=O)N(Cc3cccc(OC)c3)C2)no1 (centres undefined),-32,1,-10,-4,-12,2
O=C(N/N=C/c1sc(N2CCOCC2)nc1-c1ccccc1)c1cccc(S(=O)(=O)N2CCCC2)c1,52*,14,-17,-5,-10,18
C#CCSc1nnc(-c2ccc([N+](=O)[O-])cc2)o1,13,2,-5,-3,-3,51*
O=S(=O)(c1ccc2c(c1)OCCO2)N1CCN(c2ncnc3sccc23)CC1,13,10,14,20,40*,61
COc1ccc(/C=C2\SC(=O)N(CC(=O)Nc3cccnc3)C2=O)cc1OC,-10,4,-1,-11,-7,17
CCCn1c(SCC(=O)Nc2ccc(OC)cc2)nnc1-c1ccncc1,-5,7,14,-18,-11,8
CCN(Cc1ccccc1)S(=O)(=O)c1ccc(C(=O)N(CCCN(C)C)c2nc3ccc(F)cc3s2)cc1,40,41*,1,-15,-7,4
O=C(Nc1ccc(-c2nc3ccccc3o2)cc1)c1cc(-n2cnnc2)ccc1Cl,32,10,-6,5,8,15
Cc1ccccc1NC(=O)c1ccc([N+](=O)[O-])o1,6,1,-8,-4,4,70*
CC(=O)Nc1ccc(S(=O)(=O)N2c3ccccc3C(C)=CC2(C)C)cc1,-17,6,22*,-16,-13,21
O=C(CCNC(=O)c1ccc(Br)cc1)Nc1ccc(S(=O)(=O)N2CCOCC2)cc1,0,1,x,-23,-15,11
CC(C)COP(=O)(OCC(C)C)C(Nc1ccccc1)c1ccc(F)cc1 (centres undefined),32,3,18*,-22,-51,17
O=C1c2ccccc2C(=O)c2c1cccc2N(CCO)CCO,-13,3,-14,-18,-10,59*
COCC1OC(OC(C)C(O)c2cnc3nc(N)[nH]c(=O)c3n2)C(O)C(OC)C1O (centres undefined),-1,0,x,x,x,x
